According to ChEMBL document CHEMBL4190199, “Antimalarial Activities of Alkyl Cyclohexenone Derivatives Isolated from the Leaves of Poupartia borbonica” (J Nat Prod, 2017):
≈ marks a conversion by molar mass, not a printed value.

Tests used:
Plasmodium falciparum [1] = assay: Antiplasmodial activity against asexual erythrocyte stage of chloroquine-resistant Plasmodium falciparum W2 infected in human red blood cells after 48 hrs by lactate dehydrogenase assay; assay type: functional, organism-based; conditions: W2, 48 h
Summary of the method: (§1)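 P. falciparum asexual blood stages in human A+ erythrocytes, RPMI 1640 with HEPES, NaHCO3, glutamine, glucose, hypoxanthine, gentamycin and 10% human A+ serum. Parasitemia 2%, hematocrit 1%. Eight 2-fold dilutions in triplicate, DMSO at most 1%. After 48 h, growth read by pLDH activity. Artemisinin positive control. IC50 read from graphs.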

Plasmodium falciparum [2] = assay: Antiplasmodial activity against asexual erythrocyte stage of chloroquine-sensitive Plasmodium falciparum 3D7 infected in human red blood cells after 48 hrs by lactate dehydrogenase assay; assay type: functional, organism-based; conditions: 3D7, 48 h; summary of the method: as §1
HeLa = assay: Cytotoxicity against human HeLa cells after 48 hrs by WST-1 assay; assay type: functional, cell-based
Summary of the method: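 HeLa cells seeded at 6000 per well in medium containing test compounds and incubated 48 h. WST-1 then added for 30 min at 37 °C, absorbance read at 450 nm. Results expressed as percent of untreated control cells; IC50 taken from graphs.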

[3] = Hemolytic activity in human RBC at 10 ug/ml after 1 hr relative to control; assay type: ADME, cell-based, Erythrocyte; conditions: red blood cells, read-out: Activity
Summary of the method: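 Human A+ erythrocytes, 10% (v/v) in PBS, incubated in triplicate with compounds at final 10 µg/mL (DMSO <1%) for 1 h at room temperature with agitation. Mixtures centrifuged 5 min at 2000 rpm, supernatant absorbance read at 550 nm. 1% (v/v) Triton X-100 served as 100% lysis and PBS as 0% lysis.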

[4] = Selectivity index, ratio of IC50 for human WI38 cells to IC50 for asexual erythrocyte stage of chloroquine-resistant Plasmodium falciparum W2 infected in human red blood cells; assay type: toxicity, cell-based; conditions: read-out: Ratio IC50
[5] = Selectivity index, ratio of IC50 for human WI38 cells to IC50 for asexual erythrocyte stage of chloroquine-sensitive Plasmodium falciparum 3D7 infected in human red blood cells; assay type: toxicity, cell-based; conditions: read-out: Ratio IC50
WI-38 = assay: Cytotoxicity against human WI38 cells after 48 hrs by WST-1 assay; assay type: cell-based; conditions: WI-38, 48 h
Plasmodium falciparum [6] = assay: Antiplasmodial activity against chloroquine-sensitive Plasmodium falciparum F32-Tanzania after 48 hrs by [3H]-hypoxanthine incorporation assay; assay type: functional, organism-based
Plasmodium berghei [7] = assay: Antimalarial activity against Plasmodium berghei NK173 infected in Swiss mouse assessed as inhibition of parasitemia at 15 mg/kg, ip qd administered 4 hrs post infection for 3 days measured on day 7 by Giemsa staining based microscopy relative to control; assay type: functional
Summary of the method: (§2)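 Female Swiss mice (10 weeks, 25 ± 2 g), groups of five, infected ip with 2 × 10^7 P. berghei NK173 parasitized red cells. 15 mg/kg ip in 7% Tween 80/3% EtOH in sterile water, first dose 4 h post-infection (day 0), then once daily for 3 more days. Parasitemia read on Giemsa-stained tail-blood thin smears (≥500 erythrocytes). Inhibition calculated against vehicle controls at days 5 and 7.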

Danio rerio [8] = organism: Danio rerio; assay: Toxicity in 24 to 72 hrs post fertilized zebra fish embryo assessed as death at 10 ug/ml measured within 1 day post dose; assay type: organism-based; conditions: zebrafish, in vivo
Summary of the method: (§3)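 Dechorionated zebrafish embryos, 25 per condition, duplicate geometric series. The first step spanned 10 to 0.001 µg/mL and the second was narrowed to 10 to 1 µg/mL. Compound was diluted from DMSO in fish medium, final DMSO at most 0.4%. Treatment was renewed daily for 3 days, with untreated and 0.4% DMSO controls. Embryos were observed daily until 72 hpf.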

Mus musculus = assay: Toxicity in Swiss mouse assessed as mortality at 15 mg/kg, ip qd measured on day 7; assay type: organism-based; conditions: in vivo
Danio rerio [9] = organism: Danio rerio; assay: Toxicity in 24 to 72 hrs post fertilized zebra fish embryo assessed as bradycardia at 2 to 2.5 ug/ml replaced once daily for 3 days; assay type: organism-based; conditions: zebrafish, in vivo; summary of the method: as §3
Danio rerio [10] = organism: Danio rerio; assay: Toxicity in 72 hrs post fertilized zebra fish embryo assessed as decrease in pericardial function measured after third treatment dose replaced once daily for 3 days; assay type: organism-based; conditions: zebrafish, in vivo; summary of the method: as §3
Danio rerio [11] = organism: Danio rerio; assay: Toxicity in 24 to 72 hrs post fertilized zebra fish embryo assessed as embryo disintegration at 3 to 10 ug/ml replaced once daily for 3 days; assay type: organism-based; conditions: zebrafish, in vivo; summary of the method: as §3
Danio rerio [12] = organism: Danio rerio; assay: Toxicity in 24 to 72 hrs post fertilized zebra fish embryo assessed as percentage of bradycardia developed embryos at 2 to 2.5 ug/ml replaced once daily for 3 days measured each day until 72 hrs post fertilization; assay type: organism-based; conditions: zebrafish, in vivo
Summary of the method: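 Dechorionated zebrafish embryos, 25 per condition, exposed from 24 hpf. Compound in DMSO diluted in zebrafish medium (final DMSO at most 0.4%). Treatment replaced once daily for 3 days, with a narrowed 10–1 µg/mL range run in duplicate. Embryos observed daily to 72 hpf for mortality, disintegration, bradycardia and morphology. Untreated and 0.4% DMSO groups of 25 served as controls.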

Danio rerio [13] = organism: Danio rerio; assay: Toxicity in 72 hrs post fertilized zebra fish embryo assessed as mortality at 1 ug/ml replaced once daily for 3 days; assay type: organism-based; conditions: zebrafish, in vivo; summary of the method: as §3
Danio rerio [14] = organism: Danio rerio; assay: Toxicity in 72 hrs post fertilized zebra fish embryo assessed as cumulative mortality measured after third treatment dose replaced once daily for 3 days; assay type: organism-based; conditions: zebrafish, in vivo; summary of the method: as §3
Plasmodium berghei [15] = assay: Antimalarial activity against Plasmodium berghei NK173 infected in Swiss mouse assessed as inhibition of parasitemia at 15 mg/kg, ip qd administered 4 hrs post infection for 3 days measured on day 5 by Giemsa staining based microscopy relative to control; assay type: functional; summary of the method: as §2
[16] = Toxicity in 48 hrs post fertilized zebra fish embryo assessed as embryo mortality at 2 ug/ml replaced once daily for 3 days; assay type: organism-based, Danio rerio; conditions: zebrafish, in vivo; read-out: Activity; summary of the method: as §3
Danio rerio [17] = organism: Danio rerio; assay: Toxicity in 72 hrs post fertilized zebra fish embryo assessed as morphological changes at 1 ug/ml replaced once daily for 3 days; assay type: organism-based; conditions: zebrafish, in vivo; summary of the method: as §3
Danio rerio [18] = organism: Danio rerio; assay: Toxicity in 72 hrs post fertilized zebra fish embryo assessed as body axis deformation measured after third treatment dose replaced once daily for 3 days; assay type: organism-based; conditions: zebrafish, in vivo; summary of the method: as §3
Danio rerio [19] = organism: Danio rerio; assay: Toxicity in 72 hrs post fertilized zebra fish embryo assessed as death measured after third treatment dose replaced once daily for 3 days; assay type: organism-based; conditions: zebrafish, in vivo; summary of the method: as §3
Danio rerio [20] = organism: Danio rerio; assay: Toxicity in 48 hrs post fertilized zebra fish embryo assessed as cumulative mortality at 1 to 10 ug/ml replaced once daily for 3 days; assay type: organism-based; conditions: zebrafish, in vivo, 72 h; summary of the method: as §3
Danio rerio [21] = organism: Danio rerio; assay: Toxicity in 24 to 72 hrs post fertilized zebra fish embryo assessed as death at 3 to 10 ug/ml measured within 1 day post dose; assay type: organism-based; conditions: zebrafish, in vivo; summary of the method: as §3

Structure (SMILES) | IC50 (Plasmodium falciparum [1]) [µg/mL] | IC50 (Plasmodium falciparum [2]) [nM] | IC50 (HeLa) [µg/mL] | hemolysis at 1 h, 10 ug/ml [3] [%] | selectivity ratio [4] | selectivity ratio [5] | IC50 (WI-38) [µg/mL] | further results
C[C@@H]1CC[C@H]2[C@@H](C)C(=O)O[C@@H]3O[C@@]4(C)CC[C@@H]1[C@]32OO4 [ARTEMISININ] | 0.01 to 0.035 (≈ 0.0354 to 0.124 µM) | 4 to 14 | – | – | – | – | – | –
CCCCCCCCCCCCCCC[C@@H]1C[C@@]2(O)CC(=O)C=C[C@@]2(O)O1 | 0.37 to 0.97 (≈ 0.972 to 2.55 µM) | 690 to 1810 | 1.44 to 3.77 (≈ 3.78 to 9.91 µM) | < 1 | 2.81 | 1.51 | 1.04 to 2.73 (≈ 2.73 to 7.17 µM) | –
CCCCCC/C=C\CCCCCCCC(O)C[C@]1(O)C=C[C@@H](O)[C@@H](O)C1 (stereo partly drawn) | – | – | – | – | – | – | – | IC50 (Plasmodium falciparum [6]): 86.4 µg/mL (≈ 226 µM)
CCCCCC/C=C\CCCCCCC[C@@H]1C[C@@]2(O)CC(=O)C=C[C@@]2(O)O1 | 0.21 to 0.55 (≈ 0.555 to 1.45 µM) | 340 to 900 | 0.8 to 2.1 (≈ 2.11 to 5.55 µM) | < 1 | 2.86 | 1.76 | 0.6 to 1.58 (≈ 1.58 to 4.17 µM) | inhibition in vivo at 15 mg/kg (Plasmodium berghei [7]): 69.5%; Activity (Danio rerio [8]): Toxic; Activity (Mus musculus): Toxic; Activity (Danio rerio [9]): Toxic; Activity (Danio rerio [10]): Toxic; Activity (Danio rerio [11]): Toxic; Activity (Danio rerio [12]): 5%; Activity (Danio rerio [13]): Non-Toxic; Activity (Danio rerio [14]): Toxic; inhibition in vivo at 15 mg/kg (Plasmodium berghei [15]): 59.1%; mortality at 72 h, 2 ug/ml [16]: 60%; Activity (Danio rerio [17]): Non-Toxic; Activity (Danio rerio [18]): Toxic; Activity (Danio rerio [19]): Toxic; Activity (Danio rerio [20]): Toxic; Activity (Danio rerio [21]): Toxic
CC[C@@]1(O)C(=O)OCc2c1cc1n(c2=O)Cc2cc3ccccc3nc2-1 [CAMPTOTHECIN] | – | – | 0.08 to 0.23 (≈ 0.23 to 0.66 µM) | – | – | – | 0.03 to 0.086 (≈ 0.0861 to 0.247 µM) | –
O=c1c(O)c(-c2ccc(O)c(O)c2)oc2cc(O)cc(O)c12 [QUERCETIN] | – | 17500 | – | – | – | – | – | –
CCCCCC/C=C\CCCCCCCC(=O)C[C@@]1(O)C=CC(=O)[C@@H](O)C1 | 0.48 to 1.27 (≈ 1.27 to 3.35 µM) | 430 to 1130 | 1.31 to 3.45 (≈ 3.46 to 9.11 µM) | < 1 | 2.1 | 2.34 | 1.01 to 2.66 (≈ 2.67 to 7.03 µM) | –
